Consider three compounds from ChEMBL document CHEMBL4665829, “Synthesis, Structure-Activity Relationship, and Antimalarial Efficacy of 6-Chloro-2-arylvinylquinolines” (J Med Chem, 2020).

pEC50: −log10 of the molar value. The source made the active and inactive calls. The calls are words filed in the database; no cut-off is given here.

A word on the pEC50: it is the negative decadic logarithm of the EC50, by convention in mol/L.

The test system of data set [1] is Plasmodium falciparum. Nature of the data set: Antiplasmodial activity against late trophozoite synchronized chloroquine-resistant Plasmodium falciparum Dd2 reduction in microbial growth at 6.6 nM measured after 12 hrs by Giemsa staining-based microscopic analysis. The format is functional, organism-based. An outline of the steps:
(§1)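 Dd2 cultures tightly synchronized by magnetic separation and sorbitol were dosed at 5 × EC50 at 6, 18, 30 or 42 h post-invasion. Controls: DHA 50 nM, atovaquone 6.6 nM, DMSO 0.1%. Sampled every 12 h for Giemsa thin smears and for flow cytometry: glutaraldehyde/paraformaldehyde fixation, Triton permeabilization, RNAse, 500 nM YOYO-1, 500,000 events/sample. Three independent biological replicates.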

In data set [2] the test system is Plasmodium falciparum. Nature of the data set: Antiplasmodial activity against late trophozoite synchronized chloroquine-resistant Plasmodium falciparum Dd2 reduction in microbial growth at 6.6 nM measured after 12 hrs by YOYO-1 staining-based flow cytometric analysis. The format is functional, organism-based. An outline of the steps: as §1
A general note: In flow cytometry, cells or beads pass a laser one at a time.

Data set [3] deals with Plasmodium falciparum. Nature of the data set: Parasiticidal activity against chloroquine-resistant Plasmodium falciparum Dd2 infected in RBC assessed as reduction in parasitemia at 6.6 nM incubated for 48 hrs followed by compound washout and then incubated for 96 hrs by Giemsa staining based microscopic analysis. The format is functional, organism-based. In short, it runs like this:
(§2)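 Controls: 0.15% DMSO, DHA 50 nM, atovaquone 6.6 nM. Drug removed by three RPMI washes, then parasitemia followed daily for 96 h by Giemsa thin smears. Three independent biological replicates.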

The test system of data set [4] is Plasmodium falciparum. Nature of the data set: Antiplasmodial activity against synchronous gametocyte late stage of Plasmodium falciparum 3D7 harboring luc7 incubated for 72 hrs by ONE-Glo luciferase assay. The format is functional, organism-based. The following applies: 3D7, 72 h. An outline of the steps:
(§3)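 Gametocytes of P. falciparum 3D7 luc7 induced by nutrient starvation, cultured in heparin medium to remove asexual stages, Percoll-purified as early (II–III) or late (IV–V) stage. 50,000 gametocytes/well exposed 72 h to a 19-point gradient, 0.038 nM–10 μM. ONE-Glo luciferase read after 5 min. EC50 by nonlinear curve fit; three experiments.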

In data set [5] the test system is Plasmodium falciparum. Nature of the data set: Antiplasmodial activity against synchronous gametocyte early stage of Plasmodium falciparum 3D7 harboring luc7 incubated for 72 hrs by ONE-Glo luciferase assay. The format is functional, organism-based. The following applies: 3D7, 72 h. In short, it runs like this: as §3
For data set [6], the system named is Plasmodium falciparum. Nature of the data set: Parasiticidal activity against chloroquine-resistant Plasmodium falciparum Dd2 infected in RBC assessed as reduction in parasitemia at 50 nM incubated for 6 to 48 hrs followed by compound washout and then incubated for 96 hrs by Giemsa staining based microscopic analysis. The data set is classed as functional, organism-based. The following applies: time hrs 6-48. An outline of the steps: as §2

In data set [7] the test system is Plasmodium falciparum. Nature of the data set: Antiplasmodial activity against synchronized chloroquine-resistant Plasmodium falciparum Dd2 reduction in microbial growth at 50 nM treated with compound at 42 hrs post infection measured after 12 hrs by Giemsa staining-based microscopic analysis. The format is functional, organism-based. An outline of the steps: as §1

Data set [8] relates to Plasmodium falciparum. Nature of the data set: Antiplasmodial activity against synchronized chloroquine-resistant Plasmodium falciparum Dd2 reduction in microbial growth at 50 nM treated with compound at 42 hrs post infection measured after 12 hrs by YOYO-1 staining-based flow cytometric analysis. The data set is classed as functional, organism-based. An outline of the steps: as §1

Data set [9] can be described thus: Intrinsic clearance in mouse liver microsomes assessed as parent compound at 1 uM after 60 mins in presence of NADPH by LC-MS analysis. The data set is classed as ADME, Microsome. In short, it runs like this:
(§4)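 Mouse liver microsomes (0.5 mg/mL final protein) in 0.1 M phosphate, pH 7.4, with compound at 1 μM, 37 °C with shaking. Aliquots were quenched in cold acetonitrile and centrifuged; LC–MS gave parent peak area at 60 min relative to 0 min.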
For orientation: Microsomes from liver hold many membrane-bound enzymes, among them those of drug oxidation.

Data set [10] is described as follows: Resistant index, ratio of EC50 for antiplasmodial activity against chloroquine-resistant Plasmodium falciparum Dd2 to antiplasmodial activity against chloroquine-sensitive Plasmodium falciparum 3D7. The data set is classed as functional.
The test system of data set [11] is Plasmodium berghei. Nature of the data set: Antiplasmodial activity against Plasmodium berghei ANKA expressing luciferase infected in Swiss Webster mouse at 25 mg/kg, po for 5 days using monophosphate salt form of compound by luminescence based assay. The following applies: time 5.0 day. The data set is classed as functional, organism-based. In short, it runs like this:
(§5)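 Female Swiss Webster mice got 10³ RBC infected with luciferase-expressing P. berghei ANKA. From 48 h post-infection, groups of five were gavaged once daily for 5 days in 2% methylcellulose/0.5% Tween 80, against a vehicle control. On day 7, mice received 150 mg/kg D-luciferin in PBS, and bioluminescence was imaged by IVIS as a measure of parasite load.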

The test system of data set [12] is Hemozoin. Nature of the data set: Inhibition of beta-hematin formation after 16 hrs by inverted microscopic analysis. The following applies: dose microM 12.5-200, time 16.0 hrs. An outline of the steps: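 Hemin (2 mM stock in 0.1 M NaOH; 100 μM final), propionate buffer pH 5.2 and sonicated phosphatidylcholine were incubated with a compound concentration series for 16 h at 37 °C with gentle shaking. Crystals were imaged by inverted microscope before quenching with 7.5% SDS in bicarbonate, pH 9.1. Free hemin was measured at 405 nm against a 0–16 μM calibration. Three independent experiments.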

Data set [13] concerns HepG2. Nature of the data set: Cytotoxicity against human HepG2 cells assessed as reduction in cell viability after 48 hrs by MTS assay. The format is cell-based. The following applies: HepG2, 48 h. An outline of the steps: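 HepG2 cells were seeded at 2250 per well and grown 24 h at 37 °C, 5% CO₂. Serial dilutions starting at 25 μM were added for a further 48 h. MTS was then added for 3 h at 37 °C and absorbance read at 490 nm. EC₅₀ came from nonlinear dose–response fits.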

Data set [14] can be described thus: Half life in mouse liver microsomes at 1 uM after 60 mins in presence of NADPH by LC-MS analysis. The format is ADME, Microsome. The following applies: 1 h. An outline of the steps: as §4
A short description of data set [15]: Selectivity index, ratio of EC50 for cytotoxicity against human HepG2 cells to antiplasmodial activity against chloroquine-resistant Plasmodium falciparum Dd2. The data set is classed as toxicity, cell-based. The following applies: read-out: Ratio EC50.
The test system of data set [16] is Plasmodium falciparum. Nature of the data set: Antiplasmodial activity against late trophozoite synchronized chloroquine-resistant Plasmodium falciparum Dd2 reduction in microbial growth at 5 times of EC50 after 12 hrs by Giemsa staining-based microscopic analysis. The data set is classed as functional, organism-based. In short, it runs like this:
as §1

For data set [17], the system named is Plasmodium falciparum. Nature of the data set: Parasiticidal activity against chloroquine-resistant Plasmodium falciparum Dd2 infected in RBC assessed as reduction in parasitemia at 5 times of EC50 incubated for 6 to 48 hrs followed by compound washout and then incubated for 96 hrs by Giemsa staining based microscopic analysis. The following applies: time hrs 6-48. The data set is classed as functional, organism-based. An outline of the steps: as §2

Data set [18] has as its system Plasmodium falciparum. Nature of the data set: Antiplasmodial activity against chloroquine-resistant Plasmodium falciparum Dd2 infected in human erythrocytes assessed as reduction in microbial growth after 72 hrs by SYBR green I staining based fluorescence assay. The data set is classed as functional, organism-based. The following applies: Dd2, Erythrocyte. An outline of the steps: (§6)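 SYBR Green I assay: twofold serial dilutions on P. falciparum cultures at 1% parasitemia, 1% hematocrit, 37 °C, 5% CO₂, 72 h, max 0.1% DMSO. DMSO and CQ as growth and inhibition controls. Plates frozen at −80 °C, thawed, lysed in Tris/saponin/EDTA/Triton buffer with 0.01% SYBR Green I, 1 h dark at room temperature. Fluorescence read at 485 ex/530 em. EC50 by nonlinear dose–response fit.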

Data set [19] is described as follows: Stability of compound in mouse liver microsomes assessed as parent compound remaining at 1 uM after 60 mins in presence of NADPH by LC-MS analysis. The data set is classed as ADME, Microsome. The following applies: 1 h. An outline of the steps: as §4
Data set [20] relates to Plasmodium falciparum. Nature of the data set: Antiplasmodial activity against late trophozoite synchronized chloroquine-resistant Plasmodium falciparum Dd2 reduction in microbial growth at 5 times of EC50 after 12 hrs by YOYO-1 staining-based flow cytometric analysis. The format is functional, organism-based. An outline of the steps:
as §1

Data set [21] concerns Plasmodium falciparum. Nature of the data set: Potency index, ratio of EC50 for UCF501 to test compound EC50 for antiplasmodial activity against chloroquine-resistant Plasmodium falciparum Dd2 infected in human erythrocytes assessed as reduction in microbial growth after 72 hrs by SYBR green I staining based fluorescence assay. The format is functional, Erythrocyte. An outline of the steps:
as §6

In data set [22] the test system is Plasmodium falciparum. Nature of the data set: Antiplasmodial activity against chloroquine-sensitive Plasmodium falciparum 3D7 infected in human erythrocytes assessed as reduction in microbial growth after 72 hrs by SYBR green I staining based fluorescence assay. The data set is classed as functional, organism-based. The following applies: 3D7, Erythrocyte. An outline of the steps:
as §6

The subject of data set [23] is Plasmodium berghei. Nature of the data set: Antiplasmodial activity against Plasmodium berghei ANKA expressing luciferase infected in Swiss Webster mouse at 100 mg/kg, po for 5 days using monophosphate salt form of compound by luminescence based assay. The data set is classed as functional, organism-based. The following applies: time 5.0 day. In short, it runs like this:
as §5

Turning to `O=C1C(O)=C([C@H]2CC[C@H](c3ccc(Cl)cc3)CC2)C(=O)c2ccccc21`, the result in [1] and in [2] was inactive. For the same compound, the result in data set [3] was Active.
Regarding `C[C@H]1[C@@H](O)O[C@@H]2O[C@@]3(C)CC[C@H]4[C@H](C)CC[C@@H]1[C@@]24OO3` [ARTENIMOL], the pEC50 is 7.43 in data set [4] and 7.76 in data set [5]. For the same compound, the result in [6], in data set [7] and in [8] was Active.
For the compound `CN(C)CCNc1cc(/C=C/c2ccc(F)cc2)nc2ccc(Cl)cc12`, the CLH in data set [9] was found to be 25.1 µL/min/mg. The Ratio EC50 in data set [10] was determined as 0.6; in data set [21], 14. The pEC50 is 5.69 in data set [4]; 5.27 in data set [13]; 6.23 in data set [5]; 8.32 in data set [18]; 8.06 in [22]. The result in [11], in data set [16], in data set [17], in [20] and in data set [23] was Active. The inhibition result in [12] was “Dose-dependent effect”. Further, in data set [14], the t1/2 stood at 55.2 min. In addition, the selectivity ratio in data set [15] turned out to be 1110. Besides, the Stabilty in data set [19] is listed as 47.1%.
